# In ChEMBL document CHEMBL1126267, “A novel synthesis and potent antiinflammatory activity of 4-hydroxy-2(1H)-oxo-1-phenyl-1,8-naphthyridine-3-carboxamides” (1992):
# How the values were obtained:
# Assay type in all cases: functional
# Rattus norvegicus [1] = test: Antiinflammatory activity on Carrageenan rat's paw edema(CPE) after peroral administration of 100 mg/kg dose with control swelling of 73.7%; conditions: route oral
# Rattus norvegicus [2] = test: Inhibition of Zymosan-induced rat's paw edema(ZPE) after peroral administration of 100 mg/kg dose.; conditions: route oral
# How it was run: (§1)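 Male Wistar rats (about 150 g) were dosed orally with compound suspended in 5% arabic gum, 1 h before a subplantar hind-paw injection of 0.1 mL saline. The irritant was 1% zymosan for 33 or 1% λ-carrageenin for 34. Paw volume was measured by plethysmograph before dosing and at 4 h (zymosan) or 3 h (carrageenin). Swelling is relative to initial volume, as mean ± SEM. % inhibition is versus the control group's mean swelling.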
# Rattus norvegicus [3] = test: Compound was tested for the inhibition of rat reversed passive Arthus pleurisy after peroral administration of 100 mg/kg dose at 3.44*10e6 no of cells with 7.4*10e6 cells of control; conditions: route oral
# How it was run: (§2)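 Male Wistar rats (about 250 g) under ether received 0.2 mL rabbit anti-egg-albumin antiserum intrapleurally. Thirty min later they got 15 mg EA/100 g body weight in 0.1 mL saline iv. Compounds were given orally beforehand. Rats were killed 4.5 h after induction and the thoracic cavity rinsed with 5 mL saline. Exudate volume and infiltrated cell count were read as mean ± SE. % inhibition is versus control.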
# Rattus norvegicus [4] = test: Compound was tested for the inhibition of rat reversed passive Arthus pleurisy after peroral administration of 100 mg/kg dose at 0.58 mL of exudate volume with 0.82 mL of control (injected intrapleurally); conditions: route oral
# How it was run: (§3)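 Male Wistar rats (about 250 g) were given compound orally before the antiserum. Under ether anesthesia, 0.2 mL rabbit anti-egg albumin antiserum was injected intrapleurally. After 30 min, egg albumin (15 mg/100 g body weight in 0.1 mL saline) was given iv. Rats were killed 4.5 h later and the thoracic cavity was rinsed with 5 mL saline. Exudate volume and infiltrated cell number were measured, with inhibition % versus controls as mean ± SEM.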
# Rattus norvegicus [5] = test: Inhibition of carrageenan-induced rat's paw edema (CPE) after peroral administration of 100 mg/kg dose.; conditions: route oral; how it was run: as §1
# Rattus norvegicus [6] = test: Antiinflammatory activity on Zymosan-induced rat's paw edema(ZPE) after peroral administration of 100 mg/kg dose with control swelling of 72.9%; conditions: route oral
# How it was run: (§4)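 Male Wistar rats weighing about 150 g were dosed orally with compound suspended in 5% arabic gum. 1 h later, 1% zymosan in 0.1 mL saline was injected subplantarly into the hind paw. Paw volume was measured by plethysmograph before dosing and 4 h after zymosan, with edema as the volume difference. Inhibition % was derived from mean swelling versus the control group.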
# Rattus norvegicus [7] = test: Antiinflammatory activity on Zymosan-induced rat's paw edema(ZPE) after peroral administration of 100 mg/kg dose with control swelling of 62.8%; conditions: route oral; how it was run: as §4
# Rattus norvegicus [8] = test: Antiinflammatory activity on Carrageenan rat's paw edema(CPE) after peroral administration of 100 mg/kg dose with control swelling of 68.1%; conditions: route oral
# Rattus norvegicus [9] = test: Compound was tested for the inhibition of rat reversed passive Arthus pleurisy after peroral administration of 100 mg/kg dose at 0.71 mL of exudate volume with 0.84 mL of control (injected intrapleurally); conditions: route oral; how it was run: as §3
# Rattus norvegicus [10] = test: Compound was tested for the inhibition of rat reversed passive Arthus pleurisy after peroral administration of 100 mg/kg dose at 4.81*10e6 no of cells with 5.72*10e6 cells of control; conditions: route oral; how it was run: as §2
# Rattus norvegicus [11] = test: Compound was tested for the inhibition of arachidonic acid-induced rat's paw edema(APE) after peroral administration of 3 mg/kg dose with control swelling of 51.6%; conditions: route oral
# How it was run: (§5)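 Test: arachidonic acid paw edema in male Wistar rats of about 150 g. Oral dosing in 5% arabic gum came 1 h before subplantar injection of 1% arachidonic acid sodium salt in 0.1 mL saline into the hind paw. Plethysmograph paw volume was read before dosing and 1 h post-irritant, and edema = volume difference. % inhibition was taken from mean swelling against controls.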
# Rattus norvegicus [12] = test: Antiinflammatory activity on Zymosan-induced rat's paw edema(ZPE) after peroral administration of 30 mg/kg dose with control swelling of 68.1%; conditions: route oral; how it was run: as §4
# Rattus norvegicus [13] = test: Compound was tested for the inhibition of Carrageenan rat's paw edema(CPE) after peroral administration of 10 mg/kg dose
# Rattus norvegicus [14] = test: Compound was tested for the inhibition of rat reversed passive Arthus pleurisy after peroral administration of 25 mg/kg dose at 0.32+/-0.07 mL of exudate volume (injected intrapleurally); conditions: route oral; how it was run: as §2
# Rattus norvegicus [15] = test: Compound was tested for the inhibition of rat reversed passive Arthus pleurisy after peroral administration of 5 mg/kg dose at 3.54+/-0.06*10e6 no of cells; conditions: route oral; how it was run: as §2
# Rattus norvegicus [16] = test: Antiinflammatory activity on Zymosan-induced rat's paw edema(ZPE) after peroral administration of 10 mg/kg dose with control swelling of 68.1%; conditions: route oral; how it was run: as §4
# Rattus norvegicus [17] = test: Compound was tested for the inhibition of arachidonic acid-induced rat's paw edema(APE) after peroral administration of 10 mg/kg dose with control swelling of 51.6%; conditions: route oral; how it was run: as §5
# Rattus norvegicus [18] = test: Antiinflammatory activity on Zymosan-induced rat's paw edema(ZPE) after peroral administration of 100 mg/kg dose with control swelling of 71.7%; conditions: route oral; how it was run: as §4
# Rattus norvegicus [19] = test: Compound was tested for the inhibition of arachidonic acid-induced rat's paw edema(APE) after peroral administration of 10 mg/kg dose; conditions: route oral; how it was run: as §5
# Rattus norvegicus [20] = test: Compound was tested for the inhibition of Zymosan-induced rat's paw edema(ZPE) after peroral administration of 3 mg/kg dose; conditions: route oral; how it was run: as §4
# Rattus norvegicus [21] = test: Antiinflammatory activity on Zymosan-induced rat's paw edema(ZPE) after peroral administration of 3 mg/kg dose with control swelling of 68.1%; conditions: route oral; how it was run: as §4
# Rattus norvegicus [22] = test: Compound was tested for the inhibition of rat reversed passive Arthus pleurisy after peroral administration of 100 mg/kg dose at 2.96 +/- 0.16*10e6 no of cells; conditions: route oral; how it was run: as §3
# Rattus norvegicus [23] = test: Compound was tested for the inhibition of Zymosan-induced rat's paw edema(ZPE) after peroral administration of 30 mg/kg dose; conditions: route oral; how it was run: as §4
# Rattus norvegicus [24] = test: Compound was tested for the inhibition of rat reversed passive Arthus pleurisy after peroral administration of 25 mg/kg dose at 4.25+/-0.1*10e6 no of cells; conditions: route oral; how it was run: as §2
# Rattus norvegicus [25] = test: Compound was tested for the inhibition of arachidonic acid-induced rat's paw edema(APE) after peroral administration of 30 mg/kg dose with control swelling of 51.6%; conditions: route oral
# Rattus norvegicus [26] = test: Compound was tested for the inhibition of Carrageenan rat's paw edema(CPE) after peroral administration of 3 mg/kg dose; conditions: route oral
# Rattus norvegicus [27] = test: Compound was tested for the inhibition of arachidonic acid-induced rat's paw edema(APE) after peroral administration of 30 mg/kg dose; conditions: route oral; how it was run: as §5
# Rattus norvegicus [28] = test: Antiinflammatory activity on Carrageenan rat's paw edema(CPE) after peroral administration of 100 mg/kg dose with control swelling of 64.2%; conditions: route oral
# Rattus norvegicus [29] = test: Compound was tested for the inhibition of rat reversed passive Arthus pleurisy after peroral administration of 100 mg/kg dose at 0.28 mL of exudate volume with 0.86 mL of control (injected intrapleurally); conditions: route oral; how it was run: as §3
# Rattus norvegicus [30] = test: Compound was tested for the inhibition of rat reversed passive Arthus pleurisy after peroral administration of 10 mg/kg dose at 4.30+/-0.41*10e6 no of cells; conditions: route oral; how it was run: as §3
# Rattus norvegicus [31] = test: Compound was tested for the inhibition of rat reversed passive Arthus pleurisy after peroral administration of 100 mg/kg dose at 0.28+/-0.06 mL of exudate volume (injected intrapleurally); conditions: route oral; how it was run: as §3
# Rattus norvegicus [32] = test: Antiinflammatory activity on Carrageenan rat's paw edema(CPE) after peroral administration of 30 mg/kg dose with control swelling of 75.8%; conditions: route oral
# Rattus norvegicus [33] = test: Compound was tested for the inhibition of Zymosan-induced rat's paw edema(ZPE) after peroral administration of 10 mg/kg dose; conditions: po; how it was run: as §4
# Rattus norvegicus [34] = test: Compound was tested for the inhibition of rat reversed passive Arthus pleurisy after peroral administration of 10 mg/kg dose at 0.37+/-0.07 mL of exudate volume (injected intrapleurally); conditions: route oral; how it was run: as §3
# Rattus norvegicus [35] = test: Antiinflammatory activity on Carrageenan rat's paw edema(CPE) after peroral administration of 10 mg/kg dose with control swelling of 75.8%; conditions: route oral
# Rattus norvegicus [36] = test: Compound was tested for the inhibition of arachidonic acid-induced rat's paw edema(APE) after peroral administration of 3 mg/kg dose; conditions: route oral; how it was run: as §5
# Rattus norvegicus [37] = test: Compound was tested for the inhibition of rat reversed passive Arthus pleurisy after peroral administration of 5 mg/kg dose at 0.4+/-0.04 mL of exudate volume (injected intrapleurally); conditions: route oral; how it was run: as §2
# Rattus norvegicus [38] = test: Compound was tested for the inhibition of rat reversed passive Arthus pleurisy after peroral administration of 100 mg/kg dose at 2.96*10e6 no of cells with 3.86*10e6 cells of control; conditions: route oral; how it was run: as §3
# Rattus norvegicus [39] = test: Antiinflammatory activity on Carrageenan rat's paw edema(CPE) after peroral administration of 3 mg/kg dose with control swelling of 75.8%; conditions: route oral
smiles,measurement,setting,value
O=C(NCc1cccnc1)c1c(O)c2cccnc2n(-c2ccccc2)c1=O,Swelling,Rattus norvegicus [1],62.8%
same,inhibition in vivo at 100 mg/kg,Rattus norvegicus [2],25.5%
same,inhibition in vivo at 100 mg/kg,Rattus norvegicus [3],53.5%
same,inhibition in vivo at 100 mg/kg,Rattus norvegicus [4],29.3%
same,inhibition in vivo at 100 mg/kg,Rattus norvegicus [5],14.7%
same,Swelling,Rattus norvegicus [6],54.3%
O=C(Nc1ccc([N+](=O)[O-])cc1)c1c(O)c2cccnc2n(-c2ccccc2)c1=O,Swelling,Rattus norvegicus [7],67.6%
same,Swelling,Rattus norvegicus [8],85.7%
same,inhibition in vivo at 100 mg/kg,Rattus norvegicus [2],-7.6%
same,inhibition in vivo at 100 mg/kg,Rattus norvegicus [9],16.7%
same,inhibition in vivo at 100 mg/kg,Rattus norvegicus [10],18.5%
same,inhibition in vivo at 100 mg/kg,Rattus norvegicus [5],-25.8%
O=C(Nc1cccnc1)c1c(O)c2cccnc2n(-c2ccccc2)c1=O,Swelling,Rattus norvegicus [11],30.5%
same,Swelling,Rattus norvegicus [12],38.2%
same,inhibition in vivo at 10 mg/kg,"Rattus norvegicus [13]; Rattus norvegicus, po",33.8%
same,Inhibition,"Rattus norvegicus [13]; route oral, 10 mg/kg",22.7%
same,inhibition in vivo at 25 mg/kg,Rattus norvegicus [14],62.9%
same,inhibition in vivo at 5 mg/kg,Rattus norvegicus [15],33.3%
same,Swelling,Rattus norvegicus [16],50.8%
same,Swelling,Rattus norvegicus [17],28.9%
same,Swelling,Rattus norvegicus [18],50%
same,inhibition in vivo at 10 mg/kg,Rattus norvegicus [19],44%
same,inhibition in vivo at 3 mg/kg,Rattus norvegicus [20],21.9%
same,Swelling,Rattus norvegicus [21],53.2%
same,inhibition in vivo at 100 mg/kg,Rattus norvegicus [22],30.5%
same,inhibition in vivo at 30 mg/kg,Rattus norvegicus [23],43.9%
same,inhibition in vivo at 25 mg/kg,Rattus norvegicus [24],42.1%
same,Swelling,Rattus norvegicus [25],30.6%
same,inhibition in vivo at 3 mg/kg,Rattus norvegicus [26],20.2%
same,inhibition in vivo at 30 mg/kg,Rattus norvegicus [27],40.7%
same,Swelling,Rattus norvegicus [28],44.4%
same,inhibition in vivo at 100 mg/kg,Rattus norvegicus [2],30.3%
same,inhibition in vivo at 100 mg/kg,Rattus norvegicus [29],75.3%
same,inhibition in vivo at 10 mg/kg,Rattus norvegicus [30],41.2%
same,inhibition in vivo at 100 mg/kg,Rattus norvegicus [31],75.3%
same,Swelling,Rattus norvegicus [32],50.2%
same,inhibition in vivo at 10 mg/kg,Rattus norvegicus [33],25.4%
same,inhibition in vivo at 10 mg/kg,Rattus norvegicus [34],55.7%
same,Swelling,Rattus norvegicus [35],58.6%
same,inhibition in vivo at 100 mg/kg,Rattus norvegicus [5],30.8%
same,inhibition in vivo at 3 mg/kg,Rattus norvegicus [36],40.9%
same,inhibition in vivo at 5 mg/kg,Rattus norvegicus [37],50%
same,inhibition in vivo at 100 mg/kg,Rattus norvegicus [38],30.5%
same,Swelling,Rattus norvegicus [39],60.5%
